Screening results: PubChem, Johns Hopkins Ion Channel Center
KCNQ1 inh: blocks the human KCNQ1 potassium channel. 1.3% of 310,000 active. AID 2642. B-score at 10 µM. CHO-K1 KCNQ1, FluxOR thallium flux fluorescence; stronger effect = higher value. P51787;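 active means compounds whose thallium flux B-score, printed positive for inhibition, exceeds three library SD while starting fluorescence stays within three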;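 further: channel opened by potassium depolarization with thallium stimulus after 20 min compound exposure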
KCNK3 block: human KCNK3 channel inhibition, primary screen | O14649 | CHO-KCNK3 thallium flux, FluxOR fluorescence; stronger effect = lower value | B-score at 10 µM | 0.84% of 340,000 active;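 active means B-score under library mean minus 4 SD, starting fluorescence ratio at most library mean plus 5 SD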;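 further: more negative B-score means stronger inhibition of thallium flux through KCNK3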
Kir21 inh: blocks the mouse Kir2.1 inward-rectifier potassium channel. P35561. AID 1672. HEK293-Kir2.1, FluxOR thallium flux fluorescence; stronger effect = lower value. 0.85% of 310,000 active. B-score at 10 µM;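 active means fluorescence ratio B-score at or below minus 3 SD of library scores, with starting-brightness B-score within 2 SD, cut at about -4.2 in these data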;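 further: channel flux triggered by added potassium and thallium sulfate stimulus; B-score of peak minus minimum fluorescence over baseline after thallium stimulus; more negative B-score means stronger Kir2.1 block with less thallium influx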
hERG protect: compounds protecting human hERG from proarrhythmic drug block; Q12809; CHO-hERG, FluxOR thallium flux, dofetilide IC70 present; activation (rescue from dofetilide block), less the hit threshold, % at 10 µM; 0.51% of 310,000 active;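 active means activation above the mean of controls blocked by dofetilide plus 5 SD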;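 further: thallium influx through hERG after potassium depolarization seen as dye fluorescence rise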
KCNQ1 pot: human KCNQ1 channel potentiation or activation | P51787 | B-score at 10 µM | CHO-K1 KCNQ1, thallium flux FluxOR fluorescence; stronger effect = higher value | 0.35% of 310,000 active | AID 2648;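 active means fluorescence ratio B-score, a plate-corrected score, at least three library SD, with initial intensity B-score within 5 SD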
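Assay system: CHO-K1 cells stably expressing KCNQ1; Medium: assay buffer with matched DMSO; Also added: K+/Tl+ depolarizing stimulus; Dosing: single dose; Timing: dye 90 min, compound 20 min, room temperature; Measured by: kinetic FluxOR thallium fluorescence, 10-s 1-Hz baseline, 110-s post-stimulus read; Read-out: peak-minus-minimum fluorescence over initial fluorescence, negative-control normalized, B-scored.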
KCNK9 inh: human KCNK9 channel inhibition | Q9NPC2 | HEK293 KCNK9, FluxOR thallium flux fluorescence; stronger effect = lower value | B-score at 10 µM | 1.2% of 310,000 active | AID 488922;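 active means ratio B-score over 3 SD below the library mean, with starting fluorescence within 5 SD of its mean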;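 further: negative B-score means less thallium flux so channel inhibition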
KCNK9 block conf: confirmation of human KCNK9 potassium channel inhibitors; 43% of 4,900 active; AID 492992; inhibition, % at 10 µM; shares compounds with KCNK9 inh; HEK293 KCNK9 cells, FluxOR thallium flux fluorescence;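 active means thallium signal inhibited by more than 5 SD of the compound-free buffer control wells, on both duplicate plates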;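 further: 0% = assay buffer control wells without compound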
Kir2-1 spec: mouse Kir2.1 off-target activity of KCNK9 modulators; 4% of 4,900 active; shares compounds with KCNK9 inh; AID 492993; inhibition, % at 10 µM; Kir2.1 cells, FluxOR thallium flux fluorescence;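 active means thallium signal drop more than 5 SD beyond the mean of the no-compound control wells, seen in both duplicate plates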;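 further: signal is fluorescence rise after thallium addition divided by baseline fluorescence; plate controls were assay buffer only for no effect and full block by chlorpromazine control for full effect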
KCNK9 uninduced: second check of KCNK9 modulator effects in non-induced HEK293 cells | FluxOR thallium flux | 40% of 4,900 active | shares compounds with KCNK9 inh | inhibition, % at 10 µM;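 active means thallium signal drop beyond 5 SD of the untreated control mean, on both duplicate plates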;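 further: plate controls were buffer only IC0 wells for no effect and SID17386958 at its maximal inhibitory level for full effect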
* hit, by the source's call; i = inactive; · = no result given. Only some compounds are listed: those with a hit (about 3.7% of all), similar ones and a draw of the others.

SMILES	KCNQ1 inh	KCNK3 block	Kir21 inh	hERG protect	KCNQ1 pot	KCNK9 inh	KCNK9 block conf	Kir2-1 spec	KCNK9 uninduced
O=C(C[C@@H]1C/C=C/CC[C@@H](Cc2ccc(F)cc2)C(=O)OC[C@H](Cc2ccccc2)NC1=O)N[C@H](CO)Cc1ccccc1	·	i	·	·	·	·	·	·	·
Cc1cccc(NC(=O)c2ccc(Cl)c(S(=O)(=O)N3CCCCC3)c2)n1	i	i	0.02	-12.4	i	i	i	i	24.0%*
O=C(c1ccccc1)N1CCN(C(=S)NCc2ccco2)CC1	i	i	-0.42	-15.3	i	i	·	·	·
CC1CCN(C(=O)CCC(=O)N2CC(C)Oc3ccccc32)CC1 (stereo not drawn)	i	i	0.29	-9.0	i	i	·	·	·
COc1ccc(OC)c(/C=C2\SC(=S)N(NS(=O)(=O)c3ccc(C)cc3)C2=O)c1	i	i	-0.23	-4.3	i	i	i	i	i
O=C(Nc1ccccc1)OC1CC2CC1C1CCCC21 (stereo not drawn)	i	i	-2.02	-3.0	i	i	i	i	i
O=C(COc1ccc(Cl)cc1Cl)N(C1CCCCC1)C1CCS(=O)(=O)C1 (stereo not drawn)	·	i	·	·	·	·	·	·	·
Clc1ccc(-c2nnc(Sc3nc4ccccc4o3)c3ccccc23)cc1	i	i	0.1	-8.8	i	i	i	i	i
CC1=C(SCc2ccccc2)C(=O)c2ccccc2C1=O	·	i	·	·	·	·	·	·	·
CN(CC(=O)NCCc1ccc(F)cc1)Cc1cccs1	i	i	-0.63	-14.9	i	i	·	·	·
CCCN(c1ccccc1F)S(=O)(=O)c1c[nH]c(C(=O)OC)c1	i	i	0.59	-5.5	i	i	·	·	·
N#CCC(=O)N/N=C/c1ccc(N2N=C(c3ccccc3)CC2c2ccccc2)cc1 (stereo not drawn)	i	i	0.06	-1.4	i	i	·	·	·
Fc1cccc(/C=N/Nc2ccccn2)c1	i	i	-1.49	-10.6	i	i	·	·	·
O=C(OCC#CCSc1nnc(-c2ccc(Br)cc2)o1)c1cccs1	i	i	-0.91	-8.8	i	-11.9*	i	i	40.0%*
Cc1ccc(Oc2ccccc2NC(=O)CSCC(=O)Nc2cc(C)on2)cc1	i	i	-3.89	-18.9	i	i	·	·	·
C1CCc2c(c(N3CCOCC3)nc3sc4c(N5CCOCC5)nnnc4c23)C1	·	i	·	·	·	·	·	·	·
c1ccc(-c2nc(-c3cccs3)[nH]c2-c2ccccc2)cc1	i	i	1.17	-4.4	i	i	·	·	·
CC1(c2ccc(OC(F)F)cc2)NC(=O)N(CC(=O)Nc2ccc3c(c2)OCO3)C1=O (stereo not drawn)	i	i	-1.1	-16.1	13*	-9.8*	i	i	31.0%*
Cc1cc(OCc2cccc(Cl)c2)c(C)cc1CN1CCOCC1	i	i	-1.39	-18.3	i	-13.8*	51.5%*	i	32.0%*
CCC(C)C(NC(=O)CCC(=O)OCC(=O)[C@@]1(O)CCC2[C@@H]3CCC4=CC(=O)C=C[C@]4(C)C3[C@@H](O)C[C@@]21C)C(=O)O (stereo partly drawn)	i	i	0.13	-2.0	i	i	·	·	·
COc1ccc(NC(=O)CSCC(=O)Nc2ccc(S(=O)(=O)N3CCCCC3)cc2)cc1	i	i	-0.35	-8.2	i	i	·	·	·
CCOc1ccccc1Nc1nnc(SCC(=O)N(C)C2CCS(=O)(=O)C2)s1 (stereo not drawn)	·	i	·	·	·	·	·	·	·
COc1ccc(CSCC(=O)Nc2ccc(S(=O)(=O)N3CCCCCC3)cc2)cc1	i	i	-2.48	-2.8	i	i	i	i	i
CCCCn1c(NS(=O)(=O)c2ccc(C)cc2)c(S(=O)(=O)c2ccccc2)c2nc3ccccc3nc21	i	i	-1.66	-8.8	9*	i	i	i	i
CCOC(=O)CC(NC(=O)c1cccc2c1C(=O)N(Cc1cccnc1)C2)c1ccc(OC(C)C)cc1 (stereo not drawn)	i	i	-1.77	-10.6	i	i	i	i	i
SMILES	KCNQ1 inh	KCNK3 block	Kir21 inh	hERG protect	KCNQ1 pot	KCNK9 inh	KCNK9 block conf	Kir2-1 spec	KCNK9 uninduced
CCOc1ccc(/C=C2\SC(=S)N(NS(=O)(=O)c3ccc(C)cc3)C2=O)cc1OC	i	i	0.72	-18.1	i	i	i	i	i
COc1cc(OC)cc(C(=O)N[C@H](C(=O)N2CCc3ccccc32)C(C)C)c1	i	i	1.8	-7.6	i	-11*	71.0%*	i	31.0%*
CCOC(=O)C1=C(CC)Nc2ccccc2N=C1NC(=O)c1oc2ccccc2c1C	i	i	-0.04	-34.2	i	-11.1*	35.0%*	i	27.0%*
COC(=O)C1=CN(Cc2ccc(C)cc2)C=C(C(=O)OC)C1c1ccc(F)c(F)c1	i	i	0.1	-10.4	i	-10.8*	i	i	39.0%*
Cc1cccc(C(=O)N/C(=C\c2ccco2)C(=O)N2CCCC2)c1	i	i	-1.28	-11.1	i	i	·	·	·
CCC(=O)c1ccccc1OCCN1CCN(Cc2ccccc2)CC1	i	i	-3.64	-8.1	i	i	i	i	i
CCC(C(=O)N(C(C)C)C(C)C)c1ccccc1 (stereo not drawn)	·	i	·	·	·	·	·	·	·
COc1ccc(S(=O)(=O)N2CCCCCC2)cc1NC(=O)CCCOc1ccccc1	·	i	·	·	·	·	·	·	·
O=S(=O)(Nc1ccc(S(=O)(=O)N2CCOCC2)cc1)c1ccc(Br)cc1	i	i	-0.72	-4.4	i	i	·	·	·
CCN(CC)S(=O)(=O)c1cc(OC)ccc1N=Nc1ccc(O)c2ncccc12	i	i	-0.23	17.0*	i	i	i	i	i
O=C(NCc1ccccc1CN1CCCC1)C1CCN(C(=O)c2ccc(F)cc2)CC1	·	i	·	·	·	·	·	·	·
CSc1nc(C(=O)N2CCCC(C(=O)c3ccc(Cl)cc3)C2)cs1 (stereo not drawn)	i	i	-3.44	-14.9	i	i	i	i	i
